Reference: ChEMBL document CHEMBL1255376, “Comparative surveillance study of telavancin activity against recently collected gram-positive clinical isolates from across the United States” (2008)
Converted amounts (≈) assume the structure as drawn.

Key:
Type in all cases: functional
[1] = test system: Streptococcus pyogenes; assay: Antibacterial activity against Streptococcus pyogenes clinical isolate by broth microdilution method
Method in brief: (§1)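 MIC by CLSI broth microdilution in frozen microtiter trays holding serial dilutions of each agent, prepared from standard laboratory powders. E. faecalis ATCC 29212 and ATCC 51299, S. aureus ATCC 29213 and S. pneumoniae ATCC 49619 run in parallel as quality-control strains. Comparator susceptibility interpreted with CLSI breakpoints.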

[2] = test system: Streptococcus agalactiae; assay: Antibacterial activity against Streptococcus agalactiae clinical isolate by broth microdilution method; method in brief: as §1
[3] = Antibacterial activity against Streptococcus sp. Group C clinical isolate by broth microdilution method; method in brief: as §1
[4] = test system: Streptococcus sp.; assay: Antibacterial activity against Streptococcus sp. Group F clinical isolate by broth microdilution method
Method in brief: (§2)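 MIC by CLSI broth microdilution in frozen microtiter trays holding serial dilutions of each agent, prepared from standard laboratory powders. Comparator susceptibility interpreted with CLSI breakpoints.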

[5] = Antibacterial activity against Streptococcus sp. Group G clinical isolate by broth microdilution method; method in brief: as §1
[6] = test system: Streptococcus equinus; assay: Antibacterial activity against Streptococcus bovis clinical isolate by broth microdilution method; method in brief: as §1
[7] = test system: Streptococcus constellatus; assay: Antibacterial activity against Streptococcus constellatus clinical isolate by broth microdilution method; method in brief: as §1
[8] = test system: Streptococcus intermedius; assay: Antibacterial activity against Streptococcus intermedius clinical isolate by broth microdilution method; method in brief: as §1
[9] = test system: Streptococcus mitis; assay: Antibacterial activity against Streptococcus mitis clinical isolate by broth microdilution method; method in brief: as §1
[10] = test system: Streptococcus oralis; assay: Antibacterial activity against Streptococcus oralis clinical isolate by broth microdilution method; method in brief: as §1
[11] = test system: Streptococcus sanguinis; assay: Antibacterial activity against Streptococcus sanguinis clinical isolate by broth microdilution method; method in brief: as §1
[12] = test system: Streptococcus sp.; assay: Antibacterial activity against Streptococcus sp. clinical isolate by broth microdilution method; method in brief: as §2
[13] = test system: Streptococcus pneumoniae; assay: Antibacterial activity against penicillin susceptible Streptococcus pneumoniae clinical isolate by broth microdilution method
Method in brief: (§3)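 MICs by CLSI broth microdilution in frozen trays pre-loaded with serial dilutions of each agent. Quality-control strains run in parallel: E. faecalis ATCC 29212 and ATCC 51299, S. aureus ATCC 29213, S. pneumoniae ATCC 49619. Comparator susceptibility categories follow CLSI breakpoints. Methicillin resistance in staphylococci assigned from the oxacillin MIC.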

[14] = test system: Staphylococcus aureus; assay: Antibacterial activity against methicillin-susceptible Staphylococcus aureus clinical isolate by broth microdilution method; method in brief: as §3
[15] = test system: Staphylococcus aureus; assay: Antibacterial activity against methicillin-resistant Staphylococcus aureus clinical isolate by broth microdilution method; method in brief: as §3

Work on `CC1(C)S[C@@H]2[C@H](NC(=O)Cc3ccccc3)C(=O)N2[C@H]1C(=O)O` [PENICILLIN G] yielded an MIC [1] of at most 0.06 µg/mL, an MIC50 [1] of at most 0.06 µg/mL and an MIC90 [1] of at most 0.06 µg/mL. It also gave an MIC [2] of at most 0.06 µg/mL, an MIC50 [2] of at most 0.06 µg/mL and an MIC90 [2] of at most 0.06 µg/mL. For the same compound, the MIC [3] was at most 0.06 µg/mL, the MIC50 [3] was at most 0.06 µg/mL and the MIC90 [3] was at most 0.06 µg/mL. For the same compound, the MIC [4] was at most 0.06 µg/mL, the MIC50 [4] was at most 0.06 µg/mL and the MIC90 [4] was at most 0.06 µg/mL. The MIC [5] was at most 0.06 µg/mL, the MIC50 [5] was at most 0.06 µg/mL and the MIC90 [5] was at most 0.06 µg/mL. It also gave an MIC [6] of at most 0.06 µg/mL, an MIC50 [6] of at most 0.06 µg/mL and an MIC90 [6] of 1 µg/mL (≈ 2.99 µM). The MIC [7] was at most 0.06 µg/mL, the MIC50 [7] was at most 0.06 µg/mL and the MIC90 [7] was 1 µg/mL (≈ 2.99 µM). The MIC [8] was at most 0.06 µg/mL, the MIC50 [8] was at most 0.06 µg/mL and the MIC90 [8] was 1 µg/mL (≈ 2.99 µM). For the same compound, the MIC [9] was at most 0.06 µg/mL, the MIC50 [9] was at most 0.06 µg/mL and the MIC90 [9] was 1 µg/mL (≈ 2.99 µM). It also gave an MIC [10] of at most 0.06 µg/mL, an MIC50 [10] of at most 0.06 µg/mL and an MIC90 [10] of 1 µg/mL (≈ 2.99 µM). The MIC [11] was at most 0.06 µg/mL, the MIC50 [11] was at most 0.06 µg/mL and the MIC90 [11] was 1 µg/mL (≈ 2.99 µM). The MIC [12] was at most 0.06 µg/mL, the MIC50 [12] was at most 0.06 µg/mL and the MIC90 [12] was 1 µg/mL (≈ 2.99 µM). For the same compound, the MIC [13] was at most 0.06 µg/mL, the MIC50 [13] was at most 0.06 µg/mL and the MIC90 [13] was at most 0.06 µg/mL.
GENTAMICIN showed an MIC50 [14] of 0.25 µg/mL, an MIC90 [14] of 0.5 µg/mL and an MIC50 [15] of 0.5 µg/mL. It also gave an MIC90 [15] of 2 µg/mL.
